{
  "source": "ChEMBL document CHEMBL4477207",
  "about": "“Discovery of Novel 3-Quinoline Carboxamides as Potent, Selective, and Orally Bioavailable Inhibitors of Ataxia Telangiectasia Mutated (ATM) Kinase” (J Med Chem, 2016)",
  "key": {"[1]": {"biological_target": "T1, Tyrosine-protein kinase Mer (Homo sapiens) (UniProt Q12866)", "T1 sequence (whole entry)": "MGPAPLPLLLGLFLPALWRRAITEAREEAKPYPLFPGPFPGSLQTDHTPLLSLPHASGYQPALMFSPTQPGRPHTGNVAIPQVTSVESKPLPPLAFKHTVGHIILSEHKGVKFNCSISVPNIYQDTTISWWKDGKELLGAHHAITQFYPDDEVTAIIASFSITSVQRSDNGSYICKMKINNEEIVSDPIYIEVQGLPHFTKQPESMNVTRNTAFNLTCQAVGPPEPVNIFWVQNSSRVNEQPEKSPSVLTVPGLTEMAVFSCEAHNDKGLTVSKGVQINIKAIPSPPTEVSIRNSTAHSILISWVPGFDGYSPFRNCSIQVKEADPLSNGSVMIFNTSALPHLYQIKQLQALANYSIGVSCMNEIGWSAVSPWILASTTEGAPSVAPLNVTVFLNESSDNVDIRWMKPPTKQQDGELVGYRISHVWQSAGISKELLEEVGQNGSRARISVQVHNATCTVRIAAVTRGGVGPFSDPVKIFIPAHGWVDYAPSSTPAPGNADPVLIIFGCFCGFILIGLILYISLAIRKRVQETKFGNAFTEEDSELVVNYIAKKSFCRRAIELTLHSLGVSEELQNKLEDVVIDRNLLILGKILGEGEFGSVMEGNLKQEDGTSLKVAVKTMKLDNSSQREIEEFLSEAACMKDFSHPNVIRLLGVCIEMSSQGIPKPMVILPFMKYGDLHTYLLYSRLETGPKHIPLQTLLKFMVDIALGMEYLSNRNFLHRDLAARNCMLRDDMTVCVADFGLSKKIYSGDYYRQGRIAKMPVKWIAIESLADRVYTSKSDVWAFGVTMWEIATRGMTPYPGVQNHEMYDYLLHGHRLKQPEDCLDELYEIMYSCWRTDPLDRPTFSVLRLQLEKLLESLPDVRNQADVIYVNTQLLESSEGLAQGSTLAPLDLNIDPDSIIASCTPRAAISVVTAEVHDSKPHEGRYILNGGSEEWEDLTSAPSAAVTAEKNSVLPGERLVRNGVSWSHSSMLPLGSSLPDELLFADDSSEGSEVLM", "experiment": "Inhibition of N-terminal GST-tagged recombinant human Mer (557 to 882 residues) expressed in baculovirus infected Sf21 cells using GGMEDIYFEFMGGKKK as substrate at 1 uM relative to control"}, "[2]": {"biological_target": "Phosphatidylinositol 4,5-bisphosphate 3-kinase catalytic subunit gamma isoform (Homo sapiens, UniProt P48736)", "experiment": "Inhibition of human recombinant PI3Kgamma using PIP2/ATP as substrate incubated for 20 mins followed by substrate addition by Kinase Glo reagent based luminescence assay"}, "[3]": {"experiment": "Fraction unbound in mouse plasma by equilibrium dialysis method", "format": "ADME, cell-free"}, "[4]": {"experiment": "Intrinsic clearance in rat hepatocytes assessed per million cells", "format": "ADME, cell-based, Hepatocyte", "conditions": "read-out: CLH", "method_in_brief": "(§1)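 Intrinsic clearance measured in hepatocytes of each species, reported as µL/min/10⁶ cells.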"}, "[5]": {"experiment": "Cmax in nude mouse at 50 mg/kg, po", "format": "ADME, organism-based", "set-up": "dose 50 mg/kg, route oral", "conditions": "in vivo", "method_in_brief": "(§2)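 Nude mice, single oral dose of 50 mg/kg. Vehicle was either a propylene glycol aqueous solution or 10% DMSO:90% captisol solution.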"}, "[6]": {"experiment": "Oral bioavailability in dog at 2 mg/kg", "format": "ADME, organism-based, Canis lupus familiaris", "conditions": "in vivo"}, "[7]": {"biological_target": "T2, DNA-dependent protein kinase catalytic subunit (Homo sapiens, UniProt P78527)", "T2 sequence (P78527 whole entry)": "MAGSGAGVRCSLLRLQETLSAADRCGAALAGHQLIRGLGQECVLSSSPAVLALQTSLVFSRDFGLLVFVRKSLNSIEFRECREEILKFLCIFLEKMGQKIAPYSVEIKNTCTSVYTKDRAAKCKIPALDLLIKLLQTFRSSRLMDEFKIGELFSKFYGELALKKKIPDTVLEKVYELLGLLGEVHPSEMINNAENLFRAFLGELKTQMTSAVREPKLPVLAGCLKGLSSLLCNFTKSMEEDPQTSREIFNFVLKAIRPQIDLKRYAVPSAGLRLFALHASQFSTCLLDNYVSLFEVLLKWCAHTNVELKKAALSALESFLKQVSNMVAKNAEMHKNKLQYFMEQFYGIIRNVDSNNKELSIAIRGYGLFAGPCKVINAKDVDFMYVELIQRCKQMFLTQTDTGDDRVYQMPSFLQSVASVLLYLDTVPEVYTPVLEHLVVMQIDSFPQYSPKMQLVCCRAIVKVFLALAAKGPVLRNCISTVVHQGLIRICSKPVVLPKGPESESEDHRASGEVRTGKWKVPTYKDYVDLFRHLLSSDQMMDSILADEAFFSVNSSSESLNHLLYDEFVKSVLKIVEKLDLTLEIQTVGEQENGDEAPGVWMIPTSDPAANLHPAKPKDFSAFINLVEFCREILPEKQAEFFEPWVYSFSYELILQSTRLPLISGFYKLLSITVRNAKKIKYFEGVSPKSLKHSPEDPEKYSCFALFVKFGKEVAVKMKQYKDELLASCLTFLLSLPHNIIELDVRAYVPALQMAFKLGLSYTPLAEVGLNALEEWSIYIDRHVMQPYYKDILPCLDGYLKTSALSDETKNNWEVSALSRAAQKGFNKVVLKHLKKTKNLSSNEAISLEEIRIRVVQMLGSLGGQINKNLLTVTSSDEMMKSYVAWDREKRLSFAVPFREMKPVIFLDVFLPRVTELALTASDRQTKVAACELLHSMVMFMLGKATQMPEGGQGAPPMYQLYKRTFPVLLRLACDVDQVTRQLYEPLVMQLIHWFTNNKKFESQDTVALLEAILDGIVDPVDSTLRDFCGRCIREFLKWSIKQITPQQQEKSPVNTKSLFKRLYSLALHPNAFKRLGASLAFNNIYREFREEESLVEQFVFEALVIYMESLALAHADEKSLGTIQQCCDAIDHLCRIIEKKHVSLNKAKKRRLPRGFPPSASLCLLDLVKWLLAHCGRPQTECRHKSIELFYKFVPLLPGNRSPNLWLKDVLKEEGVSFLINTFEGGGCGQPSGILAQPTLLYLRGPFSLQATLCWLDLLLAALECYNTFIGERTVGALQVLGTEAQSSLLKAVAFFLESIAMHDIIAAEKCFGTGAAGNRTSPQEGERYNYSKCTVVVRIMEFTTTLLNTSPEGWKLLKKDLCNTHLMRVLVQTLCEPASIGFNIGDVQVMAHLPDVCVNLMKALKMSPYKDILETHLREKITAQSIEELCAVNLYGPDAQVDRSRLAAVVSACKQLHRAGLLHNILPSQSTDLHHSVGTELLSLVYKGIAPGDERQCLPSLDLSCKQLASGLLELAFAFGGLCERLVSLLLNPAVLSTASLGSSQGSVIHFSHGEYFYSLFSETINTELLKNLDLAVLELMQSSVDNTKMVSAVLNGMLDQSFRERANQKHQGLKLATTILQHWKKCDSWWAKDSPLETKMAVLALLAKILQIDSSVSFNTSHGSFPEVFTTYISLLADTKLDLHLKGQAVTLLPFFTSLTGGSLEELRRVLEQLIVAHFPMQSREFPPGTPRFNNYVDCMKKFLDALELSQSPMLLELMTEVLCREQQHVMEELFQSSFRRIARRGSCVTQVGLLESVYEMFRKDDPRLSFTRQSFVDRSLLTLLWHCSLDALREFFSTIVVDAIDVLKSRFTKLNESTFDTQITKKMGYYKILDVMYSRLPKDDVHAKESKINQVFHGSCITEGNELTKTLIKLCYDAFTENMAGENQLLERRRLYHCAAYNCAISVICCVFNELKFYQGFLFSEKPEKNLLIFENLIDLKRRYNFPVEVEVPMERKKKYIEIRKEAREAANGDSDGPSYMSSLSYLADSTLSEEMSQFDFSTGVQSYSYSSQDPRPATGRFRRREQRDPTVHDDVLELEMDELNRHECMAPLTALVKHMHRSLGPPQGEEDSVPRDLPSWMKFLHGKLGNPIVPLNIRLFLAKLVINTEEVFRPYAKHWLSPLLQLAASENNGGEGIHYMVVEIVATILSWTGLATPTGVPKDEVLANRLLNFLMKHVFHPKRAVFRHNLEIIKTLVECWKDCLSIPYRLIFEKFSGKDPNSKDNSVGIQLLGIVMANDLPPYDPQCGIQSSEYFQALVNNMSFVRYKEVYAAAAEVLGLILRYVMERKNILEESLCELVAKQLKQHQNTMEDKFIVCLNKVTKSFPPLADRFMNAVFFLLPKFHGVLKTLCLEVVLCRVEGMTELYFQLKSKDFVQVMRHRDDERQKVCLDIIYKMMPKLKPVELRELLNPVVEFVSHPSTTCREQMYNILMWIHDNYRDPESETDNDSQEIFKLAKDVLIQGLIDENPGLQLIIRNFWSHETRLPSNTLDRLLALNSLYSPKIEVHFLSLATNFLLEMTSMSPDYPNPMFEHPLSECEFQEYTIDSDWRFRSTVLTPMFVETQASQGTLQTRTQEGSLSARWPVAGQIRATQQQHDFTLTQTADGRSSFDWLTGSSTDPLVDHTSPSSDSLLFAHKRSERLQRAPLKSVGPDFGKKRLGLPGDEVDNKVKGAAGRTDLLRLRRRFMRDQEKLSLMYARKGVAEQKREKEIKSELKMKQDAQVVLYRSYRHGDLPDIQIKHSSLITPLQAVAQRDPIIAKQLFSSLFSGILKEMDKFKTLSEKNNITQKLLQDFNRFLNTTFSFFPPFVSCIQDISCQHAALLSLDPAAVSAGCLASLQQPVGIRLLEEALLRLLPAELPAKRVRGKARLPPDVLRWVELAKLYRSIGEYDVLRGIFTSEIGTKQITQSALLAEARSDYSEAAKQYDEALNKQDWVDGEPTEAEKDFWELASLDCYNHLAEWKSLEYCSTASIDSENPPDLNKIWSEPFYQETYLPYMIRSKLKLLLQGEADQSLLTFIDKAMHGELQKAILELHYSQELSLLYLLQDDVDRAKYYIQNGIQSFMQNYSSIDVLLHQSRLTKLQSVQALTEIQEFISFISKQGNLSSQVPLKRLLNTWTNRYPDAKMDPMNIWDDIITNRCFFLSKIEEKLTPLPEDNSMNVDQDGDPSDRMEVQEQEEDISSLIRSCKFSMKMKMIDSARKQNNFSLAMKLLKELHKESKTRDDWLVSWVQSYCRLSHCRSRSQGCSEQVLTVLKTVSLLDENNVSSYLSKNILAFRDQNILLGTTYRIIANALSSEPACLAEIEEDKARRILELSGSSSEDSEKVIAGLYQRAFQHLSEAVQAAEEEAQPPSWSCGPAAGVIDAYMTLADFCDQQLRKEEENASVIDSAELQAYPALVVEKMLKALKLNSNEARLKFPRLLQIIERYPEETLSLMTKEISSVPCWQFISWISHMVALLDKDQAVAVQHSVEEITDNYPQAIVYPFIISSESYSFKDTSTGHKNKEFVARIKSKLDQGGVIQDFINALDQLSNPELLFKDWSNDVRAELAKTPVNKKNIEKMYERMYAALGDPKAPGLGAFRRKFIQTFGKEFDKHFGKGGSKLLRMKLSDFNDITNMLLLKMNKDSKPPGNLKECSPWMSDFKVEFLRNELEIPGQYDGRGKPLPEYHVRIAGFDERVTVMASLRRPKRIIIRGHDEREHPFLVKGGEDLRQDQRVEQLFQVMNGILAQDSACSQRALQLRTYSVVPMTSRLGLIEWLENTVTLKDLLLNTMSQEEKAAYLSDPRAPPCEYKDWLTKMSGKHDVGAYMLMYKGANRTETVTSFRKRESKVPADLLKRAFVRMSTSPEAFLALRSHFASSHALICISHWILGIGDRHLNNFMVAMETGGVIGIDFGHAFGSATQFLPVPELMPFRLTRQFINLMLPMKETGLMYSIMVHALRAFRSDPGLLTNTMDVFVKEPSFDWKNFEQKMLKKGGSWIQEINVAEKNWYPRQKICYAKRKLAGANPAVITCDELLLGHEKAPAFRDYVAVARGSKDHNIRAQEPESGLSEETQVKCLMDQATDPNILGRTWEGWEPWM", "experiment": "Inhibition of DNAPK (unknown origin) using p53-based peptide substrate preincubated for 5 min prior to ATP addition"}, "[8]": {"experiment": "Oral bioavailability in Han Wistar rat at 5 mg/kg", "format": "ADME, organism-based", "conditions": "in vivo"}, "[9]": {"experiment": "Intrinsic clearance in mouse hepatocytes assessed per million cells", "format": "ADME, cell-based, Hepatocyte", "conditions": "read-out: CLH", "method_in_brief": "as §1"}, "[10]": {"experiment": "Intrinsic clearance in dog hepatocytes assessed per million cells", "format": "ADME, cell-based, Canis lupus familiaris, Hepatocyte", "conditions": "read-out: CLH", "method_in_brief": "as §1"}, "[11]": {"experiment": "Apparent permeability from apical to basolateral side in human Caco2 cells", "format": "ADME, cell-based", "conditions": "Caco-2"}, "Mus musculus": {"tested_on": "Mus musculus", "experiment": "Time duration during which free plasma concentration stays above in-vitro ATM IC50 level in nude mouse at 50 mg/kg, po", "format": "ADME, organism-based", "conditions": "in vivo", "method_in_brief": "as §2"}, "[12]": {"experiment": "Fraction unbound in human plasma by equilibrium dialysis method", "format": "ADME, cell-free"}, "[13]": {"experiment": "Fraction unbound in rat plasma by equilibrium dialysis method", "format": "ADME, cell-free"}, "[14]": {"biological_target": "Dual specificity protein kinase CLK4 (Homo sapiens) (UniProt Q9HAZ1)", "experiment": "Inhibition of recombinant human CLK4 at 1 uM"}, "[15]": {"experiment": "Volume of distribution at steady state in dog at 1 mg/kg, iv or 2 mg/kg, po", "format": "ADME, organism-based, Canis lupus familiaris", "conditions": "in vivo, read-out: Vdss"}, "in vitro [16]": {"experiment": "in vitro", "conditions": "human, hepatocytes"}, "in vitro [17]": {"experiment": "in vitro", "conditions": "rat, hepatocytes"}, "[18]": {"biological_target": "T3, Phosphatidylinositol 4,5-bisphosphate 3-kinase catalytic subunit beta isoform (Homo sapiens, UniProt P42338)", "experiment": "Inhibition of human recombinant PI3Kbeta using PIP2/ATP as substrate incubated for 20 mins followed by substrate addition by Kinase Glo reagent based luminescence assay"}, "[19]": {"biological_target": "T3, Phosphatidylinositol 4,5-bisphosphate 3-kinase catalytic subunit beta isoform", "experiment": "Inhibition of PI3Kbeta (unknown origin) by cell based assay"}, "[20]": {"experiment": "AUC (0 to 24 hrs) in nude mouse at 50 mg/kg, po", "format": "ADME, organism-based", "set-up": "dose 50 mg/kg, time < 24 hr, route oral", "conditions": "in vivo", "method_in_brief": "as §2"}, "SW-620": {"tested_on": "SW-620", "experiment": "Antitumor activity against human SW620 cells xenografted in immunocompromised athymic Swiss nude mouse assessed as tumor growth inhibition at 50 mg/kg bid administered via oral gavage for 3 days a week for 3 weeks regime after 24 hrs of topoisomerase-1 inhibitor irinotecan administration", "format": "functional, organism-based"}, "[21]": {"biological_target": "Serine/threonine-protein kinase mTOR (Homo sapiens, UniProt P42345)", "experiment": "Inhibition of C-terminal FLAG-tagged recombinant mTOR (1362 to 2549 residues) (unknown origin) using Biotin-Ahx-Lys-Lys-Ala-Asn-Gln-Val-Phe-Leu-Gly-Phe-Thr-Tyr-Val-Ala-Pro-Ser-Val-Leu-Glu-Ser-Val-Lys-Glu-NH2 as substrate after 90 mins by AlphaScreen assay"}, "[22]": {"experiment": "Fraction unbound in dog plasma by equilibrium dialysis method", "format": "ADME, cell-free, Canis lupus familiaris"}, "[23]": {"experiment": "Clearance in Han Wistar rat at 2 mg/kg, iv or 5 mg/kg, po", "format": "ADME, organism-based", "conditions": "in vivo"}, "[24]": {"biological_target": "Glycogen synthase kinase-3 beta (Homo sapiens, UniProt P49841)", "experiment": "Inhibition of GSK3beta (unknown origin)"}, "[25]": {"biological_target": "T2, DNA-dependent protein kinase catalytic subunit", "experiment": "Inhibition of DNAPK phosphorylation at Ser-2056 residue in human HT-29 cells", "format": "cell-based"}, "[26]": {"biological_target": "T4, Phosphatidylinositol 4,5-bisphosphate 3-kinase catalytic subunit alpha isoform (Homo sapiens, UniProt P42336)", "T4 sequence (P42336 whole entry, canonical isoform)": "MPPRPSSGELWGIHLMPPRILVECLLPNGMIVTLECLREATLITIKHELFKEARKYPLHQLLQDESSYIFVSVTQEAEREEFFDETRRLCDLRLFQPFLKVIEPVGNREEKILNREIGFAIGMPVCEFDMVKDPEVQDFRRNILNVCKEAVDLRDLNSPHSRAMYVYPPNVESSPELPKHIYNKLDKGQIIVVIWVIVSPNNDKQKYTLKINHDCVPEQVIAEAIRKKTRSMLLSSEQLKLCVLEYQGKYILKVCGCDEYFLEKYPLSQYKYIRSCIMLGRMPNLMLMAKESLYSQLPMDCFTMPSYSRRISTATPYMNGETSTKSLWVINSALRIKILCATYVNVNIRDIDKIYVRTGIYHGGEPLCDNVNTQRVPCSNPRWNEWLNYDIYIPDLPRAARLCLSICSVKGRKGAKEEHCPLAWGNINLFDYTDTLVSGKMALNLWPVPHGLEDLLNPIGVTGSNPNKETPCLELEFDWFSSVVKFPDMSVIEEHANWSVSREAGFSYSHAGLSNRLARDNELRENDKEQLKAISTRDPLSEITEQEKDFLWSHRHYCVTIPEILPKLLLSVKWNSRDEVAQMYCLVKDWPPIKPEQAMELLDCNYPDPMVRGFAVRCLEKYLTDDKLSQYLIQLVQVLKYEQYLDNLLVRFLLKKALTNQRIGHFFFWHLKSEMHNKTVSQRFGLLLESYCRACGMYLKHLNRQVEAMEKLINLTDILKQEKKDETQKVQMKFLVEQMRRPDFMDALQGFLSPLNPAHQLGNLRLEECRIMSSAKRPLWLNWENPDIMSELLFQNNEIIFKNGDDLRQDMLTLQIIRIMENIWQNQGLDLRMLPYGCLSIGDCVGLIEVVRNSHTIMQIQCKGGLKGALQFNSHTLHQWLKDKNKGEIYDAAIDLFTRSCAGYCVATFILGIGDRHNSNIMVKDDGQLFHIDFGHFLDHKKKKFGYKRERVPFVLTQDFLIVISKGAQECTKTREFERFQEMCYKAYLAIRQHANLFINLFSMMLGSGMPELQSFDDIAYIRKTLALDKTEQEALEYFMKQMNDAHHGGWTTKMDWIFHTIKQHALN", "experiment": "Inhibition of human recombinant PI3Kalpha using PIP2/ATP as substrate incubated for 20 mins followed by substrate addition by Kinase Glo reagent based luminescence assay"}, "[27]": {"experiment": "Intrinsic clearance in human hepatocytes assessed per million cells", "format": "ADME, cell-based, Hepatocyte", "conditions": "read-out: CLH", "method_in_brief": "as §1"}, "[28]": {"biological_target": "T4, Phosphatidylinositol 4,5-bisphosphate 3-kinase catalytic subunit alpha isoform", "experiment": "Inhibition of PI3Kalpha in human BT474 cells assessed as reduction in AKT phosphorylation at Thr-308 residue", "format": "cell-based"}, "[29]": {"experiment": "Volume of distribution at steady state in Han Wistar rat at 2 mg/kg, iv or 5 mg/kg, po", "format": "ADME, organism-based", "conditions": "in vivo, read-out: Vdss"}, "[30]": {"experiment": "Thermodynamic solubility of the compound in 0.1M aqueous phosphate buffer at pH 7.4 after 24 hrs by LC-UV analysis", "format": "physicochemical", "conditions": "read-out: Therm_solubility", "method_in_brief": "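Solid samples equilibrated in 0.1 M aqueous phosphate buffer, pH 7.4, for 24 h at 25 °C.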"}, "[31]": {"biological_target": "Dual specificity protein kinase CLK1 (Homo sapiens) (UniProt P49759)", "experiment": "Inhibition of N-terminal His6-tagged recombinant human CLK1 (130-end residues) expressed in baculovirus infected Sf21 cells at 1 uM relative to control"}, "physchem": {"experiment": "physchem", "conditions": "octanol/buffer, pH 7.4"}, "[32]": {"biological_target": "Vascular endothelial growth factor receptor 2 (Homo sapiens, UniProt P35968)", "experiment": "Inhibition of KDR (unknown origin)"}, "[33]": {"experiment": "Clearance in dog at 1 mg/kg, iv or 2 mg/kg, po", "format": "ADME, organism-based, Canis lupus familiaris", "conditions": "in vivo"}},
  "note": "Active and inactive are the calls of the source. No cut-off for these calls is given here.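 Throughout, for logD: determined by the shake flask method.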",
  "data": [
    {"smiles": "COCc1ccc(-c2cc3c(N[C@@H](C)c4ccn(C)n4)c(C(N)=O)cnc3cc2F)cn1", "values": [
      {"measurement": "inhibition", "setting": "[1]", "result": 56, "unit": "%"},
      {"measurement": "IC50", "setting": "[2]", "result": 7.1, "unit": "µM"},
      {"measurement": "fraction unbound", "setting": "[3]", "result": 0.17},
      {"measurement": "hepatocyte CLint", "setting": "[4]", "result": 5.3, "unit": "µL/min/1e6 cells"},
      {"measurement": "Cmax", "setting": "[5]", "result": 17, "unit": "µM"},
      {"measurement": "bioavailability", "setting": "[6]", "result": 71, "unit": "%"},
      {"measurement": "IC50", "setting": "[7]", "result": 370, "unit": "nM"},
      {"measurement": "bioavailability", "setting": "[8]", "result": 29, "unit": "%"},
      {"measurement": "hepatocyte CLint", "setting": "[9]", "result": 28, "unit": "µL/min/1e6 cells"},
      {"measurement": "hepatocyte CLint", "setting": "[10]", "result": 2, "unit": "µL/min/1e6 cells"},
      {"measurement": "Papp A→B", "setting": "[11]", "result": 14, "unit": "×10⁻⁶ cm/s"},
      {"measurement": "Time", "setting": "Mus musculus", "result": 10, "unit": "h"},
      {"measurement": "fraction unbound", "setting": "[12]", "result": 0.18},
      {"measurement": "fraction unbound", "setting": "[13]", "result": 0.12},
      {"measurement": "inhibition", "setting": "[14]", "result": 55, "unit": "%"},
      {"measurement": "Vd", "setting": "[15]", "result": 1.4, "unit": "L/kg"},
      {"measurement": "hepatocyte CLint at 1.5 h", "setting": "in vitro [16]", "result": "< 1.5", "unit": "µL/min/1e6 cells"},
      {"measurement": "hepatocyte CLint at 1.5 h", "setting": "in vitro [17]", "result": 5.3, "unit": "µL/min/1e6 cells"},
      {"measurement": "IC50", "setting": "[18]", "result": 12.8, "unit": "µM"},
      {"measurement": "IC50", "setting": "[19]", "result": "> 17.5", "unit": "µM"},
      {"measurement": "AUC(0-t) at 24 h", "setting": "[20]", "result": 33, "unit": "µM·h"},
      {"measurement": "TGI", "setting": "SW-620", "result": "Active"},
      {"measurement": "IC50", "setting": "[21]", "result": 1480, "unit": "nM"},
      {"measurement": "fraction unbound", "setting": "[22]", "result": 0.18},
      {"measurement": "clearance", "setting": "[23]", "result": 13, "unit": "mL/min/kg"},
      {"measurement": "IC50", "setting": "[24]", "result": "> 100", "unit": "µM"},
      {"measurement": "IC50", "setting": "[25]", "result": "> 30", "unit": "µM"},
      {"measurement": "IC50", "setting": "[26]", "result": 445, "unit": "nM"},
      {"measurement": "hepatocyte CLint", "setting": "[27]", "result": "< 1.5", "unit": "µL/min/1e6 cells"},
      {"measurement": "IC50", "setting": "[28]", "result": 18.8, "unit": "µM"},
      {"measurement": "Vd", "setting": "[29]", "result": 1, "unit": "L/kg"},
      {"measurement": "solubility thermodynamic at 24 h", "setting": "[30]", "result": 69, "unit": "µM"},
      {"measurement": "inhibition", "setting": "[31]", "result": 57, "unit": "%"},
      {"measurement": "logD", "setting": "physchem", "result": 2.7},
      {"measurement": "IC50", "setting": "[32]", "result": 79, "unit": "µM"},
      {"measurement": "clearance", "setting": "[33]", "result": 13, "unit": "mL/min/kg"}
    ]}
  ]
}
